Reference: ChEMBL document CHEMBL1125639, “Synthesis and resolution of (+-)-7-chloro-8-hydroxy-1-(3'-iodophenyl)-3-methyl-2,3,4,5-tetrahydro- 1H-3- benzazepine (TISCH): a high affinity and selective iodinated ligand for CNS D1 dopamine receptor” (J Med Chem, 1991)
Values joined by “and” are separate entries in the source; they are usually repeats but may differ in a detail not shown here. Equal entries are not always repeated.

Columns and labels:
Rattus norvegicus [1] = experiment: Biodistribution of compound in rats thyroid after an intravenous injection was measured at 2 min; assay type: ADME, organism-based, Thyroid gland; conditions: in vivo
In short: (§1)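 Male Sprague-Dawley rats (225-300 g), free access to food and water; under ether anesthesia, 0.2 mL saline containing [125I]-labeled ligand (2-5 μCi, ~2200 Ci/mmol) injected into femoral vein; killed by cardiac excision under ether at set times. […] removed, weighed, gamma-counted; % dose/organ from comparison with diluted aliquots of injectate; mean of 3 rats ± std dev.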

Rattus norvegicus [2] = experiment: Biodistribution of compound in rats skin after an intravenous injection was measured at 24 hr; assay type: ADME, organism-based, Zone of skin; conditions: in vivo
In short: (§2)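 Male Sprague-Dawley rats (225-300 g), free access to food and water. Under ether anesthesia, given 0.2 mL saline containing 125I-labelled ligand (2-5 μCi, ~2200 Ci/mmol) into the femoral vein. Killed by cardiac excision at set times. Organs removed, weighed and gamma-counted. % dose/organ is taken against diluted injectate aliquots, with blood and muscle assumed to be 7% and 40% of body weight. Mean of 3 rats ± std dev.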

Rattus norvegicus [3] = experiment: Biodistribution of compound in rats kidney after an intravenous injection was measured at 2 min; assay type: ADME, organism-based; conditions: in vivo; in short: as §2
Rattus norvegicus [4] = experiment: Ratio of regional brain distribution in striatum to that of cerebellum at 4 hr after intravenous injection; assay type: ADME, organism-based; conditions: in vivo
In short: (§3)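 After femoral-vein injection of [125I]-labeled ligand (2-5 μCi, ~2200 Ci/mmol, 0.2 mL saline, ether anesthesia) into male Sprague-Dawley rats (225-300 g), brains were dissected into cortex, striatum and cerebellum, weighed and gamma-counted. % dose/gram calculated against diluted initial dose; regional ratio = % dose/gram of region divided by that of cerebellum.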

Rattus norvegicus [5] = experiment: Biodistribution of compound in rats brain after an intravenous injection was measured at 1 hr; assay type: ADME, organism-based; conditions: in vivo
In short: (§4)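 Rats (male Sprague-Dawley, 225-300 g) given the 125I ligand (2-5 μCi, ~2200 Ci/mmol) in 0.2 mL saline via the femoral vein under ether anesthesia, then killed at set times. Whole brain removed, weighed and gamma-counted. % dose/organ is taken against diluted injectate aliquots. Mean of 3 rats ± std dev.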

Rattus norvegicus [6] = experiment: Biodistribution of compound in rats brain after an intravenous injection was measured at 30 min; assay type: ADME, organism-based; conditions: in vivo, 0.5 h; in short: as §4
Rattus norvegicus [7] = experiment: Biodistribution of compound in rats muscle after an intravenous injection was measured at 24 hr; assay type: ADME, organism-based, Muscle tissue; conditions: in vivo; in short: as §2
Rattus norvegicus [8] = experiment: Biodistribution of compound in rats heart after an intravenous injection was measured at 2 min; assay type: ADME, organism-based; conditions: in vivo; in short: as §2
Rattus norvegicus [9] = experiment: Biodistribution of compound in rats heart after an intravenous injection was measured at 4 hr; assay type: ADME, organism-based; conditions: in vivo; in short: as §2
Rattus norvegicus [10] = experiment: Biodistribution of compound in rats muscle after an intravenous injection was measured at 4 hr; assay type: ADME, organism-based, Muscle tissue; conditions: in vivo; in short: as §2
Rattus norvegicus [11] = experiment: Biodistribution of compound in rats spleen after an intravenous injection was measured at 1 hr; assay type: ADME, organism-based; conditions: in vivo; in short: as §2
Rattus norvegicus [12] = experiment: Biodistribution of compound in rats kidney after an intravenous injection was measured at 4 hr; assay type: ADME, organism-based; conditions: in vivo; in short: as §2
Rattus norvegicus [13] = experiment: Biodistribution of compound in rats blood after an intravenous injection was measured at 1 hr; assay type: ADME, organism-based; conditions: in vivo; in short: as §2
Rattus norvegicus [14] = experiment: Regional brain distribution of compound in rats cerebellum after an intravenous injection was measured at 30 min; assay type: ADME, organism-based; conditions: in vivo, 0.5 h; in short: as §3
Rattus norvegicus [15] = experiment: Biodistribution of compound in rats thyroid after an intravenous injection was measured at 24 hr; assay type: ADME, organism-based, Thyroid gland; conditions: in vivo; in short: as §1
Rattus norvegicus [16] = experiment: Biodistribution of compound in rats heart after an intravenous injection was measured at 24 hr; assay type: ADME, organism-based; conditions: in vivo; in short: as §2
Rattus norvegicus [17] = experiment: Biodistribution of compound in rats lung after an intravenous injection was measured at 1 hr; assay type: ADME, organism-based; conditions: in vivo; in short: as §2
Rattus norvegicus [18] = experiment: Biodistribution of compound in rats muscle after an intravenous injection was measured at 2 min; assay type: ADME, organism-based, Muscle tissue; conditions: in vivo; in short: as §2
Rattus norvegicus [19] = experiment: Regional brain distribution of compound in rats striatum after an intravenous injection was measured at 4 hr; assay type: ADME, organism-based; conditions: in vivo; in short: as §3
Rattus norvegicus [20] = experiment: Biodistribution of compound in rats thyroid after an intravenous injection was measured at 30 min; assay type: ADME, organism-based, Thyroid gland; conditions: in vivo, 0.5 h; in short: as §1
[21] = Ratio of regional brain distribution in striatum to that of cerebellum at 2 min after intravenous injection; assay type: functional; in short: as §3
Rattus norvegicus [22] = experiment: Biodistribution of compound in rats liver after an intravenous injection was measured at 2 min; assay type: ADME, organism-based; conditions: in vivo; in short: as §2
Rattus norvegicus [23] = experiment: (§5) Biodistribution ratio measured as the ratio of compound present in brain to that of blood at 4 hr after intravenous injection; assay type: ADME, organism-based; conditions: brain, 4 h
In short: (§6)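 Male Sprague-Dawley rats (225-300 g) given 0.2 mL saline containing [125I]-labeled ligand (2-5 μCi, ~2200 Ci/mmol) via femoral vein under ether anesthesia; sacrificed at set times by cardiac excision. Brain and blood weighed and gamma-counted against diluted injectate; ratio taken from % dose/gram values, 3 rats per time point.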

[24] = as §5; assay type: ADME, organism-based; conditions: rat; in short: as §6
Rattus norvegicus [25] = experiment: Regional brain distribution of compound in rats striatum after an intravenous injection was measured at 30 min; assay type: ADME, organism-based; conditions: in vivo, 0.5 h; in short: as §3
Rattus norvegicus [26] = experiment: Biodistribution of compound in rats blood after an intravenous injection was measured at 2 min; assay type: ADME, organism-based; conditions: in vivo; in short: as §2
Rattus norvegicus [27] = experiment: Biodistribution of compound in rats liver after an intravenous injection was measured at 4 hr; assay type: ADME, organism-based; conditions: in vivo; in short: as §2
Rattus norvegicus [28] = experiment: Biodistribution of compound in rats brain after an intravenous injection was measured at 24 hr; assay type: ADME, organism-based; conditions: in vivo; in short: as §4

CN1CCc2cc(Cl)c(O)cc2[C@@H](c2cccc(I)c2)C1
Biodistribution (Rattus norvegicus [1]): 0.121
Biodistribution (Rattus norvegicus [2]): 0.288
Biodistribution (Rattus norvegicus [3]): 4.92
Biodistribution (Rattus norvegicus [4]): 56.5
Biodistribution (Rattus norvegicus [5]): 0.568
Biodistribution (Rattus norvegicus [6]): 0.798
Biodistribution (Rattus norvegicus [7]): 0.201
Biodistribution (Rattus norvegicus [8]): 1.14
Biodistribution (Rattus norvegicus [9]): 0.014
Biodistribution (Rattus norvegicus [10]): 1.17
Biodistribution (Rattus norvegicus [11]): 0.123
Biodistribution (Rattus norvegicus [12]): 0.476
Biodistribution (Rattus norvegicus [13]): 0.847
Biodistribution (Rattus norvegicus [14]): 0.248
Biodistribution (Rattus norvegicus [15]): 0.268
Biodistribution (Rattus norvegicus [16]): 0.001
Biodistribution (Rattus norvegicus [17]): 0.621
Biodistribution (Rattus norvegicus [18]): 10.8
Biodistribution (Rattus norvegicus [19]): 0.6
Biodistribution (Rattus norvegicus [20]): 0.042 and 0.042%
Ratio [21]: 1.28
Biodistribution (Rattus norvegicus [22]): 15.78
Biodistribution (Rattus norvegicus [23]): 5.23%
Kp at 4 h [24]: 5.23
Kp at 4 h ([24]; brain / blood): 5.23
Biodistribution (Rattus norvegicus [25]): 7.09% and 5.23%
Biodistribution (Rattus norvegicus [26]): 3.28
Biodistribution (Rattus norvegicus [27]): 7.638
Biodistribution (Rattus norvegicus [28]): 0.001
